Columns and labels:
[1] = tested on: Rattus norvegicus; assay: In vivo ovaries distribution of [11C]-labeled compound in Fisher rat 10 min after injection via caudal vein.; assay type: ADME, organism-based, Female gonad; conditions: iv
In short: (§1)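 Immature female Fisher rats, 3-4 weeks old, about 50 g. Tracer was HPLC-purified, dried, redissolved in ethanol and diluted in saline. […] Animals were killed by cardiac puncture at 10 min and tissues counted. Values are % injected dose/g normalized to 100 g body weight, mean ± SD of five rats. Rats were paired (with/without carrier) and compared by paired Student's t test.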

[2] = species on record: Rattus norvegicus; assay: (§2) Tissue to blood ratio 10 min after injection of compound; assay type: functional
In short: (§3)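 Immature female Fisher rats, about 50 g. […] Rats were killed at 10 min and tissue and blood radioactivity counted. Results are tissue-to-blood ratios, mean ± SD of five rats, compared between paired animals by paired Student's t test (p < 0.05 significant).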

[3] = tested on: Rattus norvegicus; assay: In vivo uterus distribution of [11C]-labeled compound in Fisher rat 10 min after injection via caudal vein.; assay type: ADME, organism-based; conditions: iv; in short: as §1
[4] = tested on: Rattus norvegicus; assay: In vivo lung distribution of [11C]-labeled compound in Fisher rat 10 min after injection via caudal vein along with 18 ug of unlabeled estradiol.; assay type: ADME, organism-based; conditions: iv; in short: as §1
[5] = tested on: Rattus norvegicus; assay: In vivo spleen distribution of [11C]-labeled compound in Fisher rat 10 min after injection via caudal vein.; assay type: ADME, organism-based; conditions: iv; in short: as §1
[6] = tested on: Rattus norvegicus; assay: In vivo kidneys distribution of [11C]-labeled compound in Fisher rat 10 min after injection via caudal vein.; assay type: ADME, organism-based, Kidney; conditions: iv; in short: as §1
[7] = species on record: Rattus norvegicus; assay: as §2; assay type: functional; in short: as §3; remark: listed apart in the source
[8] = tested on: Rattus norvegicus; assay: In vivo spleen distribution of [11C]-labeled compound in Fisher rat 10 min after injection via caudal vein along with 18 ug of unlabeled estradiol.; assay type: ADME, organism-based; conditions: iv; in short: as §1
[9] = tested on: Rattus norvegicus; assay: In vivo kidneys distribution of [11C]-labeled compound in Fisher rat 10 min after injection via caudal vein along with 18 ug of unlabeled estradiol.; assay type: ADME, organism-based, Kidney; conditions: iv; in short: as §1
[10] = species on record: Rattus norvegicus; assay: (§4) Tissue to blood ratio 10 min after injection of compound & Estradiol; assay type: functional; in short: as §3
[11] = species on record: Rattus norvegicus; assay: as §2; assay type: functional; in short: as §3; remark: listed apart in the source
[12] = species on record: Rattus norvegicus; assay: as §2; assay type: functional; in short: as §3; remark: listed apart in the source
[13] = species on record: Rattus norvegicus; assay: as §2; assay type: functional; in short: as §3; remark: listed apart in the source
[14] = tested on: Rattus norvegicus; assay: In vivo muscle distribution of [11C]-labeled compound in Fisher rat 10 min after injection via caudal vein along with 18 ug of unlabeled estradiol.; assay type: ADME, organism-based, Muscle tissue; conditions: iv; in short: as §1
[15] = tested on: Rattus norvegicus; assay: In vivo adrenals distribution of [11C]-labeled compound in Fisher rat 10 min after injection via caudal vein along with 18 ug of unlabeled estradiol.; assay type: ADME, organism-based, Adrenal gland; conditions: iv; in short: as §1
[16] = tested on: Rattus norvegicus; assay: In vivo ovaries distribution of [11C]-labeled compound in Fisher rat 10 min after injection via caudal vein along with 18 ug of unlabeled estradiol.; assay type: ADME, organism-based, Female gonad; conditions: iv; in short: as §1
[17] = tested on: Rattus norvegicus; assay: In vivo lung distribution of [11C]-labeled compound in Fisher rat 10 min after injection via caudal vein.; assay type: ADME, organism-based; conditions: iv; in short: as §1
[18] = tested on: Rattus norvegicus; assay: In vivo liver distribution of [11C]-labeled compound in Fisher rat 10 min after injection via caudal vein.; assay type: ADME, organism-based; conditions: iv; in short: as §1
[19] = species on record: Rattus norvegicus; assay: as §4; assay type: functional; in short: as §3; remark: listed apart in the source
[20] = species on record: Rattus norvegicus; assay: as §2; assay type: functional; in short: as §3; remark: listed apart in the source
[21] = species on record: Rattus norvegicus; assay: as §4; assay type: functional; in short: as §3; remark: listed apart in the source
[22] = species on record: Rattus norvegicus; assay: as §4; assay type: functional; in short: as §3; remark: listed apart in the source
[23] = tested on: Rattus norvegicus; assay: In vivo blood distribution of [11C]-labeled compound in Fisher rat 10 min after injection via caudal vein.; assay type: ADME, organism-based; conditions: iv; in short: as §1
[24] = species on record: Rattus norvegicus; assay: as §2; assay type: functional; in short: as §3; remark: listed apart in the source
[25] = species on record: Rattus norvegicus; assay: as §4; assay type: functional; in short: as §3; remark: listed apart in the source
[26] = species on record: Rattus norvegicus; assay: as §2; assay type: functional; in short: as §3; remark: listed apart in the source
[27] = tested on: Rattus norvegicus; assay: In vivo blood distribution of [11C]-labeled compound in Fisher rat 10 min after injection via caudal vein along with 18 ug of unlabeled estradiol.; assay type: ADME, organism-based; conditions: iv; in short: as §1
[28] = tested on: Rattus norvegicus; assay: In vivo muscle distribution of [11C]-labeled compound in Fisher rat 10 min after injection via caudal vein.; assay type: ADME, organism-based, Muscle tissue; conditions: iv; in short: as §1
[29] = species on record: Rattus norvegicus; assay: as §4; assay type: functional; in short: as §3; remark: listed apart in the source
[30] = species on record: Rattus norvegicus; assay: as §4; assay type: functional; in short: as §3; remark: listed apart in the source
[31] = tested on: Rattus norvegicus; assay: In vivo adrenals distribution of [11C]-labeled compound in Fisher rat 10 min after injection via caudal vein.; assay type: ADME, organism-based, Adrenal gland; conditions: iv; in short: as §1
[32] = tested on: Rattus norvegicus; assay: In vivo liver distribution of [11C]-labeled compound in Fisher rat 10 min after injection via caudal vein along with 18 ug of unlabeled estradiol.; assay type: ADME, organism-based; conditions: iv; in short: as §1
[33] = tested on: Rattus norvegicus; assay: In vivo uterus distribution of [11C]-labeled compound in Fisher rat 10 min after injection via caudal vein along with 18 ug of unlabeled estradiol.; assay type: ADME, organism-based; conditions: iv; in short: as §1
[34] = species on record: Rattus norvegicus; assay: as §4; assay type: functional; in short: as §3; remark: listed apart in the source
[35] = species on record: Rattus norvegicus; assay: as §2; assay type: functional; in short: as §3; remark: listed apart in the source
[36] = species on record: Rattus norvegicus; assay: as §4; assay type: functional; in short: as §3; remark: listed apart in the source
[37] = species on record: Rattus norvegicus; assay: as §2; assay type: functional; in short: as §3; remark: listed apart in the source
[38] = species on record: Rattus norvegicus; assay: as §4; assay type: functional; in short: as §3; remark: listed apart in the source
[39] = species on record: Rattus norvegicus; assay: as §4; assay type: functional; in short: as §3; remark: listed apart in the source
[40] = species on record: Rattus norvegicus; assay: as §2; assay type: functional; in short: as §3; remark: listed apart in the source
[41] = species on record: Rattus norvegicus; assay: as §2; assay type: functional; in short: as §3; remark: listed apart in the source
[42] = species on record: Rattus norvegicus; assay: as §2; assay type: functional; in short: as §3; remark: listed apart in the source
[43] = species on record: Rattus norvegicus; assay: as §2; assay type: functional; in short: as §3; remark: listed apart in the source
[44] = species on record: Rattus norvegicus; assay: as §2; assay type: functional; in short: as §3; remark: listed apart in the source
[45] = species on record: Rattus norvegicus; assay: as §4; assay type: functional; in short: as §3; remark: listed apart in the source
[46] = species on record: Rattus norvegicus; assay: as §4; assay type: functional; in short: as §3; remark: listed apart in the source
[47] = species on record: Rattus norvegicus; assay: as §4; assay type: functional; in short: as §3; remark: listed apart in the source
[48] = species on record: Rattus norvegicus; assay: as §4; assay type: functional; in short: as §3; remark: listed apart in the source

Row | SMILES | Injected dose/g [1] | Injected dose/g [3] | Injected dose/g [4] | Injected dose/g [5] | Injected dose/g [6] | Injected dose/g [8] | Injected dose/g [9] | Injected dose/g [14] | Injected dose/g [15] | Injected dose/g [16] | Injected dose/g [17] | Injected dose/g [18] | Injected dose/g [23] | Injected dose/g [27] | Injected dose/g [28] | Injected dose/g [31] | Injected dose/g [32] | Injected dose/g [33] | further results
1 | CCOC(=O)NC1CC[C@H]2[C@@H]3CCc4cc(O)ccc4[C@H]3CC[C@]12C (stereo partly drawn) | 6.5% | 4.5% | 5.1% | 2.3% | 4.2% | 3.6% | 6.1% | 3.2% | 21.6% | 7.4% | 3.1% | 9.4% | 0.9% | 1.3% | 1.6% | 14.3% | 12.8% | 7.8% | Ratio [2]: 2.8; Ratio [7]: 5.5; Ratio [10]: 3.7; Ratio [11]: 3.7; Ratio [12]: 1.4; Ratio [13]: 9.1; Ratio [19]: 9.1; Ratio [20]: 9.4; Ratio [21]: 6; Ratio [22]: 2.7; Ratio [24]: 18; Ratio [25]: 1.8; Ratio [26]: 4.8; Ratio [29]: 6.2; Ratio [30]: 4.3; Ratio [34]: 14.9
2 | CCOC(=O)NCCOc1ccc(C(CC)C(CC)c2ccc(O)cc2)cc1 (stereo not drawn) | 2.5% | 5% | 2.1% | 2.4% | 2.9% | 1.6% | 5.1% | 1.3% | 5.3% | 3.5% | 2.1% | 8.5% | 0.81% | 1.3% | 1.1% | 6.5% | 7.8% | 6.2% | Tissue/Blood ratio [35]: 9; Tissue/Blood ratio [36]: 1.9; Tissue/Blood ratio [37]: 6.3; Tissue/Blood ratio [38]: 3.3; Tissue/Blood ratio [10]: 2.5; Tissue/Blood ratio [39]: 9.4; Tissue/Blood ratio [40]: 3; Tissue/Blood ratio [41]: 3.7; Tissue/Blood ratio [11]: 2.4; Tissue/Blood ratio [42]: 1.2; Tissue/Blood ratio [43]: 8; Tissue/Blood ratio [44]: 2.5; Tissue/Blood ratio [45]: 1.3; Tissue/Blood ratio [46]: 2.8; Tissue/Blood ratio [47]: 3.1; Tissue/Blood ratio [48]: 5.4

From ChEMBL document CHEMBL1122634 (J Med Chem, 1984)
